Like-named read-outs stand apart in the source and are kept apart here.
How the values were obtained:
[1] = first steady-state pazopanib trough concentration; assay type: in vivo, human
How it was run: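 Observational study. Patients took the study drug 800 mg OD fasted or 600 mg OD with food and were advised to take a PPI/H2A 1 hour later; antacid users were counted as non-GAS. Only the first steady-state (>7 consecutive days) plasma trough was used, measured by validated HPLC-MS/MS.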

advanced RCC = assay type: in vivo, human; conditions: univariate Cox regression
How it was run: (§1)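 PFS was defined as time on treatment until progression or death and analysed per tumour type, with GAS vs no GAS groups (PPI/H2A use on the days before first Cmin). Median PFS came from Kaplan-Meier with log rank test, and hazard ratios from univariate Cox regression; P<.05 was significant. Patients with GI abnormalities or on strong CYP3A4 inducers/inhibitors were excluded.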

STS = assay type: in vivo, human; conditions: for median PFS: pazopanib 800 mg fasted cohort
How it was run: as §1

[2] = cited from earlier work
[3] = cited from earlier work; remark: listed apart in the source
[4] = tested on: gastric H+/K+ adenosine triphosphatase (ATPase); conditions: porcine gastric vessels, cited from earlier work
intragastric pH = conditions: cited from earlier work
CYP1A2 = conditions: cited from earlier work

Row | SMILES | percentage of patients with Cmin below the target threshold of 20.5 mg/L ([1]; pazopanib 600 mg taken with food, with GAS) | percentage of patients with Cmin below the target threshold of 20.5 mg/L ([1]; pazopanib 600 mg taken with food, without GAS) | percentage of patients with Cmin below the target threshold of 20.5 mg/L ([1]; pazopanib 800 mg taken fasted, with GAS) | percentage of patients with Cmin below the target threshold of 20.5 mg/L ([1]; pazopanib 800 mg taken fasted, without GAS) | hazard ratio for PFS, with vs without GAS (advanced RCC) | median PFS (STS; with GAS) | median PFS (STS; without GAS) | hazard ratio for progression or death, with vs without GAS (STS; univariate Cox regression) | increase of exposure on intake with a high caloric meal [2] | oral bioavailability [2] | decrease of mean pazopanib Cmin levels ([2]; esomeprazole administered 12 hours after fasted intake of pazopanib) | solubility in aqueous solutions ([3]; above pH 4) | solubility in aqueous solutions ([3]; pH 1) | time to fully inhibit the H+, K+ ATPase [4] | duration of pH elevation >4 (intragastric pH; omeprazole 20 mg) | effect on CYP1A2 (CYP1A2) | inhibition of H+, K+ ATPase ([4]; at 45 minutes) | duration of pH elevation >4 (intragastric pH; pantoprazole 40 mg)
1 | Cc1ccc(Nc2nccc(N(C)c3ccc4c(C)n(C)nc4c3)n2)cc1S(N)(=O)=O [pazopanib] | 26.9% | 14% | 33.3% | 19.5% | 1.13 | 17 weeks | 32 weeks | 3.89 | ~ 2 fold | approximately 21% | 36% | practically insoluble | slightly soluble |  |  |  |  | 
2 | COc1ccc2[nH]c([S+]([O-])Cc3ncc(C)c(OC)c3C)nc2c1 (stereo not shown) [omeprazole] |  |  |  |  |  |  |  |  |  |  |  |  |  | 30 min | 49.16 % of the day | dose‐dependent inducer of CYP1A2 |  | 
3 | COc1ccnc(C[S+]([O-])c2nc3ccc(OC(F)F)cc3[nH]2)c1OC (stereo not shown) [pantoprazole] |  |  |  |  |  |  |  |  |  |  |  |  |  |  |  | does not affect CYP1A2 | 50% | 41.94 % of the day

From PMC8048885 (International Journal of Cancer, 2021)
